# Test results taken from ChEMBL document CHEMBL3779892, “Increasing the binding affinity of VEGFR-2 inhibitors by extending their hydrophobic interaction with the active site: Design, synthesis and biological evaluation of 1-substituted-4-(4-methoxybenzyl)phthalazine derivatives” (Eur J Med Chem, 2016).
# Columns and labels:
# Assay type in all cases: functional
# [1] = Growth inhibition of human OVCAR8 cells at 10 uM after 48 hrs by sulforhodamine B assay; details: OVCAR-8, 48 h, read-out: GI
# Outline: (§1)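 Run at NCI on the 60-line panel. Cells grown in RPMI 1640 with 5% FBS and 2 mM L-glutamine, plated at 5000–40,000 cells/well by doubling time, and held 24 h at 37 °C before dosing. Drug (DMSO stock) given at a single final 10 µM in triplicate wells for 48 h. Adherent cells fixed with cold TCA (10% final), suspension cells with 16% TCA. SRB stain read at 515 nm. Percent growth from Tz, C and Ti.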
# [2] = system: MDA-MB-468; assay: Growth inhibition of human MDA-MB-468 cells at 10 uM after 48 hrs by sulforhodamine B assay; details: MDA-MB-468, 48 h, read-out: GI; outline: as §1
# [3] = system: NCI-H522; assay: Growth inhibition of human NCI-H522 cells at 10 uM after 48 hrs by sulforhodamine B assay; details: NCI-H522, 48 h, read-out: GI; outline: as §1
# [4] = system: ACHN; assay: Growth inhibition of human ACHN cells at 10 uM after 48 hrs by sulforhodamine B assay; details: read-out: GI; outline: as §1
# [5] = system: HT-29; assay: Growth inhibition of human HT-29 cells at 10 uM after 48 hrs by sulforhodamine B assay; details: HT-29, 48 h, read-out: GI; outline: as §1
# [6] = system: NCI-H460; assay: Growth inhibition of human NCI-H460 cells at 10 uM after 48 hrs by sulforhodamine B assay; details: NCI-H460, 48 h, read-out: GI; outline: as §1
# [7] = system: K562; assay: Growth inhibition of human K562 cells at 10 uM after 48 hrs by sulforhodamine B assay; details: K562, 48 h, read-out: GI; outline: as §1
# [8] = Growth inhibition of human HOP92 cells at 10 uM after 48 hrs by sulforhodamine B assay; details: HOP-92, 48 h, read-out: GI; outline: as §1
# [9] = system: MDA-MB-435; assay: Growth inhibition of human MDA-MB-435 cells at 10 uM after 48 hrs by sulforhodamine B assay; details: MDA-MB-435, 48 h, read-out: GI; outline: as §1
# [10] = Growth inhibition of human SF268 cells at 10 uM after 48 hrs by sulforhodamine B assay; details: SF-268, 48 h, read-out: GI; outline: as §1
# [11] = system: NCI-H226; assay: Growth inhibition of human NCI-H226 cells at 10 uM after 48 hrs by sulforhodamine B assay; details: NCI-H226, 48 h, read-out: GI; outline: as §1
# [12] = system: A549; assay: Growth inhibition of human A549 cells at 10 uM after 48 hrs by sulforhodamine B assay; details: A549, 48 h, read-out: GI; outline: as §1
# [13] = system: NCI-H23; assay: Growth inhibition of human NCI-H23 cells at 10 uM after 48 hrs by sulforhodamine B assay; details: NCI-H23, 48 h, read-out: GI; outline: as §1
# [14] = Growth inhibition of human Hs 578T cells at 10 uM after 48 hrs by sulforhodamine B assay; details: read-out: GI; outline: as §1
# [15] = Growth inhibition of human SNB19 cells at 10 uM after 48 hrs by sulforhodamine B assay; details: SNB-19, 48 h, read-out: GI; outline: as §1
# [16] = system: SR; assay: Growth inhibition of human SR cells at 10 uM after 48 hrs by sulforhodamine B assay; details: read-out: GI
# Outline: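 NCI-60 screen. Cells were grown in RPMI 1640 with 5% FBS and 2 mM L-glutamine, plated at 5000–40,000 cells/well and held 24 h at 37 °C, 5% CO2. Single 10 µM final dose from DMSO stock, triplicate wells, 48 h. Settled cells were fixed with 80% TCA (16% final) and stained with 0.4% SRB. Dye was solubilized in 10 mM Tris and read at 515 nm. Growth was calculated against time-zero and untreated wells.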
# [17] = Growth inhibition of human SF295 cells at 10 uM after 48 hrs by sulforhodamine B assay; details: SF-295, 48 h, read-out: GI; outline: as §1
# [18] = Growth inhibition of human OVCAR3 cells at 10 uM after 48 hrs by sulforhodamine B assay; details: OVCAR-3, 48 h, read-out: GI; outline: as §1
# [19] = Growth inhibition of human SW620 cells at 10 uM after 48 hrs by sulforhodamine B assay; details: SW-620, 48 h, read-out: GI
# Outline: (§2)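 NCI-60 panel, adherent cells grown in RPMI 1640 with 5% FBS and 2 mM L-glutamine, plated at 5000–40,000 cells/well and preincubated 24 h at 37 °C, 5% CO2. 10 µM final compound from DMSO stock, triplicate wells, 48 h. Fixed with cold TCA (10% final, 60 min, 4 °C) and stained with 0.4% SRB. Absorbance read at 515 nm; growth calculated against time-zero and control wells.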
# [20] = Growth inhibition of human OVCAR5 cells at 10 uM after 48 hrs by sulforhodamine B assay; details: OVCAR-5, 48 h, read-out: GI; outline: as §1
# [21] = system: SK-MEL-5; assay: Growth inhibition of human SK-MEL-5 cells at 10 uM after 48 hrs by sulforhodamine B assay; details: SK-MEL-5, 48 h, read-out: GI; outline: as §1
# [22] = system: SK-MEL-28; assay: Growth inhibition of human SK-MEL-28 cells at 10 uM after 48 hrs by sulforhodamine B assay; details: SK-MEL-28, 48 h, read-out: GI; outline: as §1
# [23] = system: A498; assay: Growth inhibition of human A498 cells at 10 uM after 48 hrs by sulforhodamine B assay; details: A498, 48 h, read-out: GI; outline: as §1
# [24] = Growth inhibition of human PC3 cells at 10 uM after 48 hrs by sulforhodamine B assay; details: PC-3, 48 h, read-out: GI; outline: as §1
# [25] = Growth inhibition of human SNB75 cells at 10 uM after 48 hrs by sulforhodamine B assay; details: SNB-75, 48 h, read-out: GI; outline: as §1
# [26] = system: CCRF-CEM; assay: Growth inhibition of human CCRF-CEM cells at 10 uM after 48 hrs by sulforhodamine B assay; details: read-out: GI; outline: as §1
# [27] = system: MDA-MB-231; assay: Growth inhibition of human MDA-MB-231 cells at 10 uM after 48 hrs by sulforhodamine B assay; details: MDA-MB-231, 48 h, read-out: GI; outline: as §1
# [28] = system: KM12; assay: Growth inhibition of human KM12 cells at 10 uM after 48 hrs by sulforhodamine B assay; details: KM12, 48 h, read-out: GI; outline: as §1
# [29] = Growth inhibition of human DU145 cells at 10 uM after 48 hrs by sulforhodamine B assay; details: DU-145, 48 h, read-out: GI; outline: as §1
# [30] = Growth inhibition of human UO31 cells at 10 uM after 48 hrs by sulforhodamine B assay; details: UO-31, 48 h, read-out: GI; outline: as §2
# [31] = Growth inhibition of human UACC62 cells at 10 uM after 48 hrs by sulforhodamine B assay; details: UACC-62, 48 h, read-out: GI; outline: as §2
# [32] = system: M14; assay: Growth inhibition of human M14 cells at 10 uM after 48 hrs by sulforhodamine B assay; details: M14, 48 h, read-out: GI; outline: as §1
# [33] = Growth inhibition of human NCI-ADR-RES cells at 10 uM after 48 hrs by sulforhodamine B assay; details: read-out: GI; outline: as §1
SMILES,inhibition of growth at 10 µM [1],inhibition of growth at 10 µM [2],inhibition of growth at 10 µM [3],inhibition of growth at 10 µM [4],inhibition of growth at 10 µM [5],inhibition of growth at 10 µM [6],inhibition of growth at 10 µM [7],inhibition of growth at 10 µM [8],inhibition of growth at 10 µM [9],inhibition of growth at 10 µM [10],inhibition of growth at 10 µM [11],inhibition of growth at 10 µM [12],inhibition of growth at 10 µM [13],inhibition of growth at 10 µM [14],inhibition of growth at 10 µM [15],inhibition of growth at 10 µM [16],inhibition of growth at 10 µM [17],inhibition of growth at 10 µM [18],inhibition of growth at 10 µM [19],inhibition of growth at 10 µM [20],other results
COc1ccc(Cc2nnc(Nc3ccc(Cl)c(C(F)(F)F)c3)c3ccccc23)cc1,40%,54%,49%,45%,48%,74%,60%,58%,< 30%,< 30%,43%,62%,40%,34%,43%,43%,49%,59%,< 30%,33%,inhibition of growth at 10 µM [21]: < 30%; inhibition of growth at 10 µM [22]: < 30%; inhibition of growth at 10 µM [23]: 46%; inhibition of growth at 10 µM [24]: 61%; inhibition of growth at 10 µM [25]: < 30%; inhibition of growth at 10 µM [26]: 52%; inhibition of growth at 10 µM [27]: 40%; inhibition of growth at 10 µM [28]: 52%; inhibition of growth at 10 µM [29]: 37%; inhibition of growth at 10 µM [30]: 63%; inhibition of growth at 10 µM [31]: 41%; inhibition of growth at 10 µM [32]: 48%; inhibition of growth at 10 µM [33]: 50%
COc1ccc(Cc2nnc(Nc3ccc(OC)cc3)c3ccccc23)cc1,< 30%,< 30%,< 30%,< 30%,< 30%,< 30%,< 30%,55%,< 30%,< 30%,< 30%,< 30%,< 30%,< 30%,< 30%,34%,30%,< 30%,< 30%,< 30%,inhibition of growth at 10 µM [21]: < 30%; inhibition of growth at 10 µM [22]: < 30%; inhibition of growth at 10 µM [23]: 47%; inhibition of growth at 10 µM [24]: < 30%; inhibition of growth at 10 µM [25]: < 30%; inhibition of growth at 10 µM [26]: < 30%; inhibition of growth at 10 µM [27]: 36%; inhibition of growth at 10 µM [28]: < 30%; inhibition of growth at 10 µM [29]: < 30%; inhibition of growth at 10 µM [30]: 43%; inhibition of growth at 10 µM [31]: 34%; inhibition of growth at 10 µM [32]: < 30%; inhibition of growth at 10 µM [33]: < 30%
COc1ccc(Cc2nnc(Nc3cccc(OC)c3)c3ccccc23)cc1,< 30%,< 30%,63%,< 30%,< 30%,< 30%,< 30%,53%,< 30%,< 30%,37%,< 30%,< 30%,< 30%,30%,35%,< 30%,< 30%,< 30%,< 30%,inhibition of growth at 10 µM [21]: < 30%; inhibition of growth at 10 µM [22]: < 30%; inhibition of growth at 10 µM [23]: < 30%; inhibition of growth at 10 µM [24]: 30%; inhibition of growth at 10 µM [25]: 41%; inhibition of growth at 10 µM [26]: < 30%; inhibition of growth at 10 µM [27]: 37%; inhibition of growth at 10 µM [28]: < 30%; inhibition of growth at 10 µM [29]: < 30%; inhibition of growth at 10 µM [30]: 57%; inhibition of growth at 10 µM [31]: < 30%; inhibition of growth at 10 µM [32]: < 30%; inhibition of growth at 10 µM [33]: 30%
COc1ccc(Cc2nnc(Nc3ccc(NC(=O)Nc4cccc(OC)c4)cc3)c3ccccc23)cc1,< 30%,< 30%,< 30%,< 30%,< 30%,< 30%,< 30%,< 30%,< 30%,< 30%,< 30%,< 30%,< 30%,50%,< 30%,< 30%,< 30%,< 30%,< 30%,< 30%,inhibition of growth at 10 µM [21]: < 30%; inhibition of growth at 10 µM [22]: < 30%; inhibition of growth at 10 µM [23]: < 30%; inhibition of growth at 10 µM [24]: < 30%; inhibition of growth at 10 µM [25]: < 30%; inhibition of growth at 10 µM [26]: < 30%; inhibition of growth at 10 µM [27]: < 30%; inhibition of growth at 10 µM [28]: < 30%; inhibition of growth at 10 µM [29]: < 30%; inhibition of growth at 10 µM [30]: < 30%; inhibition of growth at 10 µM [31]: < 30%; inhibition of growth at 10 µM [32]: < 30%; inhibition of growth at 10 µM [33]: < 30%
COc1ccc(Cc2nnc(Nc3ccc(NC(=O)Nc4cccc(C(F)(F)F)c4)cc3)c3ccccc23)cc1,< 30%,< 30%,56%,41%,< 30%,< 30%,< 30%,< 30%,< 30%,< 30%,< 30%,35%,< 30%,34%,30%,34%,< 30%,< 30%,< 30%,< 30%,inhibition of growth at 10 µM [21]: < 30%; inhibition of growth at 10 µM [22]: < 30%; inhibition of growth at 10 µM [23]: < 30%; inhibition of growth at 10 µM [24]: 36%; inhibition of growth at 10 µM [25]: 31%; inhibition of growth at 10 µM [26]: 35%; inhibition of growth at 10 µM [27]: < 30%; inhibition of growth at 10 µM [28]: 36%; inhibition of growth at 10 µM [29]: < 30%; inhibition of growth at 10 µM [30]: < 30%; inhibition of growth at 10 µM [31]: < 30%; inhibition of growth at 10 µM [32]: 30%; inhibition of growth at 10 µM [33]: < 30%
